This is a sample that favours compounds with a hit; in the whole collection about 1.7% have one here.
CXCR6 block – CXCR6 receptor inhibitors, primary screen, cell-based, beta-arrestin, luminescence, CHO-K1 PathHunter, 1536-well; inhibition, % at 20 µM; C-X-C chemokine receptor type 6 (Homo sapiens), O00574; AID 602244, 2012; 360,000 compounds, 0.36% hits; in the data active = inhibition above about 34%, passing the limit was not always enough;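 note: antagonist mode with CXCL16 agonist at 10 nM final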
APJ antag – antagonists of human apelin receptor APJ, primary screen, CHO-K1 cells, beta-arrestin complementation, luminescence; AID 2521, 2010; inhibition, % at 20 µM; 330,000 compounds, 0.32% hits; P35414;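 active = inhibition above about 40% at 20 µM, limit read from the data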;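 note: cells challenged with 10 nM apelin-13 agonist together with compound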
Target sequence (P35414 whole entry, looked up): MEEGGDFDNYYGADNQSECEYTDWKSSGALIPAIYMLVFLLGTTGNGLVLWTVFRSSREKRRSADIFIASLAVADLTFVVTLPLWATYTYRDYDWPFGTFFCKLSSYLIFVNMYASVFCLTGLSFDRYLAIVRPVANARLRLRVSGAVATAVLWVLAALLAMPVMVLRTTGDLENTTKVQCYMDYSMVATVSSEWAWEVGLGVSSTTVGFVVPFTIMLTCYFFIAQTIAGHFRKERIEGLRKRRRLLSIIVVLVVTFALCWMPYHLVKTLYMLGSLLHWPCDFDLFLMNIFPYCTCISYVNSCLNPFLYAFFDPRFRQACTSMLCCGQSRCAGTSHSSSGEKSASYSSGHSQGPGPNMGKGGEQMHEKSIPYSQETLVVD
Beta2AR agonist – beta2AR agonists driving receptor internalization, primary screen, cell-based, FAP fluorogen, flow cytometry | response, % (no concentration beside the values) | Beta-2 adrenergic receptor (Homo sapiens), P07550 | Am2.2-beta2AR cells | 340,000 compounds, 0.43% hits;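 active = response above a set limit, near 3 SD of response in nonfluorescent compounds, cut at about 42% in these data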
CCR6 antagonist – CCR6 receptor antagonists, primary screen, cell-based, CHO-K1, luminescence, beta-arrestin, uHTS; CHO-K1 CCR6 PathHunter beta-arrestin, CCL20-stimulated; 340,000 compounds, 0.49% hits; inhibition, % at 20 µM;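 active = compounds whose inhibition of the agonist-driven luminescence signal at 20 µM reaches about 50%, limit read from the data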;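 note: cells stimulated with CCL20 at 14 nM final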
APJ agonist – agonists of human apelin receptor APJ, primary screen, CHO-K1 cells, PathHunter beta-arrestin, luminescence. 0% DMSO wells, 100% apelin. P35414. activation, % at 20 µM. 330,000 compounds, 0.11% hits;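 active = activation more than six SD over the plate average, tested at 20 µM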
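system = engineered CHO-K1 APJ arrestin reporter cells | input = 1000 cells per well | timing = overnight seeding, 90 min compound at 25 °C, 1 h detection | measured by = enzyme-fragment complementation luminescence | read-out = beta-arrestin recruitment to APJ as agonist activity, luminescent signal | control set = negative DMSO alone, positive Apelin-13 at 10 nM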
PfG6PD inh – PfG6PD enzyme inhibitors, primary screen, biochemical, fluorescence intensity, uHTS; inhibition, % at 20 µM; PfGluPho enzyme, NADPH resazurin-diaphorase fluorescence; 350,000 compounds, 0.78% hits; glucose-6-phosphate dehydrogenase-6-phosphogluconolactonase (Plasmodium falciparum 3D7);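 active = inhibition reaching at least a set limit at 20 µM in the primary screen, cut at about 59% in these data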
A number is an active result.

For CCOC(=O)N1CCN(S(=O)(=O)c2cc(OCC)ccc2OCC)CC1 the results were CXCR6 block inactive, APJ antag inactive, Beta2AR agonist inactive, CCR6 antagonist inactive, APJ agonist inactive and PfG6PD inh inactive.
Screening Cc1cccc(NC(=O)c2cccnc2)c1 returned CXCR6 block inactive, APJ antag inactive, Beta2AR agonist inactive, CCR6 antagonist inactive, APJ agonist inactive and PfG6PD inh inactive.
C[C@@H](NC(=O)Cn1ccc(NC(=O)OCc2ccccc2)nc1=O)c1cccc2ccccc12 was read as CXCR6 block inactive, APJ antag inactive, Beta2AR agonist inactive, CCR6 antagonist inactive, APJ agonist inactive and PfG6PD inh inactive.
`Cc1ccc2c(c1)nnn2C1CCN(CC(=O)NNC(=O)c2ccco2)CC1` gave CXCR6 block inactive, APJ antag inactive, Beta2AR agonist inactive, CCR6 antagonist inactive, APJ agonist inactive and PfG6PD inh inactive.
CCCCN(Cc1cc2cc(C)ccc2[nH]c1=O)C(=O)c1ccccn1 was read as CXCR6 block inactive, APJ antag inactive, Beta2AR agonist inactive, CCR6 antagonist inactive, APJ agonist inactive and PfG6PD inh inactive.
Screening CC1=C(C(=O)N(C(C)C)C(C)C)CC(CC(=O)NCCCCc2ccccc2)C(=O)N1Cc1ccc(F)cc1 (stereo unspecified) returned CXCR6 block inactive.
COc1ccccc1CNC(=O)/C=C/c1ccc(Br)o1 was read as CXCR6 block inactive, APJ antag inactive, Beta2AR agonist 71, CCR6 antagonist inactive, APJ agonist inactive and PfG6PD inh inactive.
`O=C(/C=C/c1cc[n+](CC(=O)c2ccc3cccc4c3c2CC4)cc1)c1ccc2cccc3c2c1CC3` gave CXCR6 block inactive, APJ antag inactive, Beta2AR agonist 74, CCR6 antagonist inactive, APJ agonist inactive and PfG6PD inh 73.
For CC(O)(c1cccnc1)c1nc(/C=C/c2ccccc2)cs1 (stereo unspecified) the results were CXCR6 block inactive.
`C/C(=N\Nc1ncnc2sc(C)c(C)c12)c1ccccn1` gave CXCR6 block inactive, APJ antag 47, CCR6 antagonist inactive, APJ agonist inactive and PfG6PD inh inactive.
Screening COc1ccc(C(O)c2nc(-c3ccoc3)cs2)cc1 (stereo unspecified) returned CXCR6 block inactive.
`O=C1C2C3C=CC(CO)(O3)C2C(=O)N1c1ccccc1-c1ccccc1` (stereo unspecified) gave CXCR6 block 57, APJ antag inactive, Beta2AR agonist 55, CCR6 antagonist 102, APJ agonist inactive and PfG6PD inh 82.
For CSC(SC)=C(C#N)C(=O)c1ccccc1 the results were CXCR6 block inactive, APJ antag inactive, Beta2AR agonist 70, CCR6 antagonist inactive, APJ agonist inactive and PfG6PD inh inactive.
Screening COc1ccc(NC(=O)COC(=O)CC2CCCC2)cc1 returned CXCR6 block inactive, APJ antag inactive, Beta2AR agonist inactive, CCR6 antagonist inactive, APJ agonist inactive and PfG6PD inh inactive.
CC(C)SC1=NC(C)(C)C=C(/C=C/c2ccc(Cl)cc2Cl)N1 was read as CXCR6 block inactive, APJ antag inactive, Beta2AR agonist inactive, CCR6 antagonist 51, APJ agonist inactive and PfG6PD inh inactive.
For Cc1cc(C)n(-c2nc(NC(C)(C)C)nc(NC(C)(C)C)n2)n1 the results were CXCR6 block inactive, APJ antag inactive, Beta2AR agonist inactive, CCR6 antagonist inactive, APJ agonist inactive and PfG6PD inh inactive.
O=C1C(Nc2ccccc2)=C(NS(=O)(=O)c2ccccc2)C(=O)c2ccccc21 was read as CXCR6 block inactive, APJ antag inactive, Beta2AR agonist inactive, CCR6 antagonist 50, APJ agonist inactive and PfG6PD inh inactive.
